Measured values from different studies.
Each line is one published result; the experiments were not run side by side.
Target: Tyrosine-protein kinase HCK (HCK, Homo sapiens, UniProt P08631)

`COc1cnc(Nc2cccc(S(N)(=O)=O)c2)nc1N1CCN(c2ccccc2)CC1` has a remaining binding of 100% (binding, competition with immobilised ligand; 1 µM).
The remaining binding of `F[C@@H]1CCN(c2nccc(-c3cnn4ncccc34)n2)C1` is reported as 78% (binding; 1 µM).
`CC(C)CC(=O)N1CCc2nc(-c3ccc(Br)cc3)nc(N(C)Cc3ccccc3)c2C1` has a remaining binding of 94% (cell-free assay, competition with immobilised ligand; 0.1 µM).
`CN(C)c1nccc(-c2cnc3ncccn23)n1` gave a remaining binding of 100% (binding; 1 µM).
For `CCOCCn1cc(C(=O)Nc2ccc(-n3nc(-c4cccnc4)cc3C(F)(F)F)cn2)ccc1=O`, the remaining binding was 93% (cell-free assay, competition with immobilised ligand; 1 µM).
For `CNC(=O)[C@@H]1CC[C@@H](n2c(-c3ccc4cnccc4c3)nc3ccc(C(=O)NCc4cccc(C(N)=O)c4)cc32)C1`, the remaining binding was 93% (binding, competition with immobilised ligand; 1 µM).
`C[C@@H]1CCN(c2nccc(-c3cnn4ncccc34)n2)C1` has a remaining binding of 84% (binding; 1 µM).
`COCCOc1nc(-c2ccc(Cl)nc2)nc2c1CN(C(=O)c1ncn3ccccc13)CC2` gave a remaining binding of 100% (cell-free assay, competition with immobilised ligand; 0.1 µM).
`c1cnn2ncc(-c3ccnc(N4CCC45COC5)n3)c2c1` gave a remaining binding of 90% (binding; 1 µM).
`O=C(NCc1ncc(C(F)(F)F)cc1Cl)c1ccc2c(c1)C1(CCS(=O)(=O)CC1)[C@@H](C1CC1)N2S(=O)(=O)c1ccc(F)cc1` gave a remaining binding of 86% (cell-free assay, competition with immobilised ligand; 1 µM).
`c1cncc(-c2cccc(Nc3nccc(NC4CCCCC4)n3)c2)c1` gave a remaining binding of 3.1% (binding, competition with immobilised ligand; 10 µM).
`O=C(c1ccc(Nc2ncc(Cl)c(-c3ccc(Cl)s3)n2)cc1)N1CCC(N2CCCC2)CC1` has a remaining binding of 100% (binding, competition with immobilised ligand; 1 µM).
With `CC1CCCN1c1nccc(-c2cnn3ncccc23)n1` (stereo not drawn) the remaining binding was 100% (binding; 1 µM).
`O=C(NCCCN1CCOCC1)c1ccc(Nc2ncc(Cl)c(-c3ccc(Cl)s3)n2)cc1` has a remaining binding of 100% (binding, competition with immobilised ligand; 1 µM).
`C[C@@H](c1ccc(-n2cnc3c(N)ncnc32)cc1)N1CCc2nn(C)c(Cc3ccccc3)c2C1=O` gave a remaining binding of 86% (binding, competition with immobilised ligand; 0.1 µM).
`Nc1ncc2c(n1)-c1c([nH]c3ccc(C#CC4CC4)cc13)CCCC2` gave a remaining binding of 100% (binding, competition with immobilised ligand; 1 µM).
With `O=C(Nc1c[nH]nc1C(=O)NC1CCNCC1)c1cc(F)cc(F)c1` the remaining binding was 100% (binding, competition with immobilised ligand; 1 µM).
For `COc1ccc2c(O[C@@H]3C[C@H]4C(=O)N[C@]5(C(=O)O)CC5/C=C\CCCCC[C@H](NC(=O)OC5CCCC5)C(=O)N4C3)cc(-c3csc(NC(=O)C(C)C)n3)nc2c1C` (stereo partly drawn), the remaining binding was 100% (cell-free assay, competition with immobilised ligand; 1 µM).
`N[C@H]1CCN(c2nccc(-c3cnn4ncccc34)n2)C1` has a remaining binding of 98% (binding; 1 µM).
For `O=C(c1ccc(Nc2nccc(-c3cc4ccccc4s3)n2)cc1)N1CCC(N2CCCC2)CC1`, the remaining binding was 100% (binding, competition with immobilised ligand; 1 µM).
`CN1CCN(c2cnc3c(C4CCN(C(=O)c5ccc(OC(F)(F)F)cc5N)CC4)ncnc3c2)CC1` has a remaining binding of 95% (cell-free assay, competition with immobilised ligand; 1 µM).
